# Screens deposited in PubChem BioAssay by The Scripps Research Institute Molecular Screening Center.
# In the library only some 1.7% were active in any assay of this set; here they are far more common.
# CHO-K1 Ca PAM – M1 PAM counterscreen hit in parental CHO-K1 cells. ATP EC20, Fluo-8 calcium fluorescence; 0% at ATP EC20, 100% at ATP max. activation, % at 3 µM. hit rate 0.02% among 360,000;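 active = activation above the run cutoff, the mean activation of all test compounds plus 3 SD, cut at about 40% in these data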;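 also: peak over basal fluorescence ratio in a 140 s read after ATP addition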
# CHO-K1 Ca antag – nonselective inhibitor or artifact in parental CHO-K1 cells; ATP-induced calcium, Fluo-8 fluorescence; inhibition, % at 3 µM; hit rate 0.6% among 360,000; AID 602250;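 active = inhibition above a per-plate cutoff, the plate's mean sample inhibition plus 3 SD, cut at about 24% in these data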
# CHO-K1 Ca ag – M1 agonist counterscreen hit in parental CHO-K1 cells | Fluo-8 calcium fluorescence; scaled to maximal ATP response, vehicle zero | activation, % at 3 µM | hit rate 0.48% among 360,000; in the data active = activation above about 15%;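 also: untransfected CHO-K1 host cells lacking M1 receptor as counterscreen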
# CHRM5 PAM – positive allosteric modulators of human muscarinic M5 receptor | P08912 | CHO-K1 hM5, Fluo-8 calcium, ACh EC20 PAM; 0% = ACh EC20, 100% = ACh EC100 | activation, % at 3 µM | hit rate 0.3% among 360,000;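 active = activation above the run cutoff, the mean activation of all test compounds plus 3 SD, cut at about 18% in these data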
# Target sequence (P08912 whole entry, looked up): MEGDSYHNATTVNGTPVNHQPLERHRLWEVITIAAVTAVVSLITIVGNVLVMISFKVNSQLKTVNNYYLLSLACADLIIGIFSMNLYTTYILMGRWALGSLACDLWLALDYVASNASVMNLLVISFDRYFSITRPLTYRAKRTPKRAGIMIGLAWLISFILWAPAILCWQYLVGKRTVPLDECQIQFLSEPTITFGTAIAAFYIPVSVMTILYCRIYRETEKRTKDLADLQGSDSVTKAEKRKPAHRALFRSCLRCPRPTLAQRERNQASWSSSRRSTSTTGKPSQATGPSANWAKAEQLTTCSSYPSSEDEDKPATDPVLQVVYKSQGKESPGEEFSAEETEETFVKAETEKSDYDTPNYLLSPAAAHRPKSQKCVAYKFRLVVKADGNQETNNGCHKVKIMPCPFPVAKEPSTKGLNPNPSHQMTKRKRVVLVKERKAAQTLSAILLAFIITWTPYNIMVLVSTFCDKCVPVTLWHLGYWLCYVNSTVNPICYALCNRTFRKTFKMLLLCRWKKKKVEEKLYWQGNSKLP
#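 Assay system: CHO-K1 hM5 cells. Also added: acetylcholine at EC20 concentration, added after compound. Dosing: 3 µM, single dose. Times: compound preincubation 140 s before EC20 acetylcholine addition. Signal: Fluo-8 calcium fluorescence. Measure: % activation relative to EC20 and EC100 ACh responses. Repeats: singlicate, one well per test compound.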
# M5 ag – agonists of human muscarinic M5 receptor (CHRM5); P08912; CHO-K1 hM5 cells, Fluo-8 calcium fluorescence; 0% DMSO wells, 100% maximal acetylcholine response; activation, % at 3 µM; hit rate 0.19% among 360,000; AID 624037;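 active = activation above the run's mean over test compounds plus 3 SD, cut at about 23% in these data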;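 also: signal is peak over basal fluorescence ratio across the kinetic read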
# CHRM5 antagonist – antagonists of human muscarinic M5 receptor (CHRM5). P08912. hit rate 0.59% among 360,000. AID 624040. inhibition, % at 3 µM. CHO-hM5 cells, Fluo-8 calcium fluorescence, ACh EC80;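 active = inhibition above a per-plate cutoff, the mean of that plate's test compounds plus 3 SD, cut at about 27% in these data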
# Hits are given with their value; - = inactive; . = no result given.
SMILES,CHO-K1 Ca PAM,CHO-K1 Ca antag,CHO-K1 Ca ag,CHRM5 PAM,M5 ag,CHRM5 antagonist
Cc1ccc(-c2nc3cccnc3o2)cc1NC(=O)COc1ccc(Cl)cc1C,-,-,-,-,-,-
Cc1c(N2C(=O)CSC2c2ccccc2)c(=O)n(-c2ccccc2)n1C (stereo unspecified),-,-,-,-,-,-
O=S(=O)(/N=S1\CC=CCN1S(=O)(=O)c1ccccc1)c1ccccc1 (stereo unspecified),-,-,35.0,-,34.2,-
CCc1cc(=O)oc2cc(OCC(=O)O)c(Cl)cc12,-,-,-,20,-,-
CSCC(=O)NS(=O)(=O)c1ccc(C)cc1,-,28.1,-,-,-,-
Cc1ccccc1NC1=NCC(c2ccc([N+](=O)[O-])cc2)S1 (stereo unspecified),-,-,19.2,-,-,-
O=C(c1c[nH]c(C(=O)C(Cl)(Cl)Cl)c1)c1ccc(F)cc1Cl,-,-,-,-,-,-
Cc1nc(NS(=O)(=O)c2ccccc2)sc1NC(=O)OCCN(C)C,-,-,-,-,26.6,-
C/C=C(/C)C(=O)Nc1cccc(C2=NOC3(C2)C[C@@H](C(N)=O)N(C(=O)/C=C/CC)C3)c1 (stereo partly specified),-,-,-,-,-,-
Cc1ccc(NC(=O)COc2ccccc2)cc1S(=O)(=O)N1CCCCC1,-,-,-,-,-,-
O=C(Nc1ccncc1)OCc1ccccc1,-,-,-,-,-,-
O=C(C1CCC(CNc2c(N3CCCCC3)c(=O)c2=O)CC1)N1CCN(C2CCCCC2)CC1 (stereo unspecified),-,-,-,-,-,-
Cc1ccc2[nH]c(C(=O)N3CCCCC3)cc2c1,-,-,-,-,-,-
CCCCOc1ccc(C(=O)N2CCN(c3ncccn3)CC2)cc1,-,-,-,-,-,-
Cc1ccnc(N2CCCC(C(=O)Nc3cccc(C)c3C)C2)n1 (stereo unspecified),-,-,-,-,-,-
NS(=O)(=O)c1ccc(NC(=S)N2CCN(Cc3ccc(Cl)c(Cl)c3)CC2)cc1,-,-,19,-,-,-
O=C(c1ccccc1)c1nn(-c2ccccc2)c(=O)cc1C(F)(F)F,-,-,-,-,-,-
Cc1ccc(-c2nc(SCC(N)=O)c(C#N)c3c2CCCC3)cc1,-,30,-,-,-,-
CN1CCN(S(=O)(=O)c2ccc(NC(=O)c3cccc(S(=O)(=O)N4CCCC4)c3)cc2)CC1,-,-,-,-,-,29
CCOC(=O)CC(=O)Nc1nnc(CC(C)C)s1,-,-,-,-,-,-
CC1(C)OC(=O)CC1C(=O)NCc1ccccc1 (stereo unspecified),-,-,-,25,-,-
O=C(COC(=O)c1ccc2ncsc2c1)NCc1ccc(Cl)cc1,-,-,-,-,-,-
COc1cc(/C=N/NC(=O)CNC(=O)c2ccco2)ccc1O,-,-,-,-,-,27
Cc1ccc(Nc2c([N+](=O)[O-])ccc3nonc23)c(C)c1,-,-,-,-,-,-
Cc1ccc(C(=O)N2CCN(c3ncnc4c3cnn4-c3ccccc3)CC2)cc1,-,-,-,-,-,-
SMILES,CHO-K1 Ca PAM,CHO-K1 Ca antag,CHO-K1 Ca ag,CHRM5 PAM,M5 ag,CHRM5 antagonist
Cc1c(C(=O)NCc2ccccc2CN2CCCC2)oc2ccc(F)cc12,-,-,-,-,-,-
O=C(Cn1c(-c2ccccc2)c[n+]2ccsc12)c1ccc([N+](=O)[O-])cc1,-,-,-,-,-,-
COc1ccc(CN(C)C(=O)c2ccc(Oc3ccccc3)cc2)cc1F,-,-,-,-,-,-
CN1CCCN(C(c2ccccc2)c2ccc(Cl)cc2)CC1 (stereo unspecified),-,-,-,-,-,99
O=C(N1CCCCC1)C1(S(=O)(=O)c2ccccc2)CC=CC1,-,-,-,-,-,-
CCOC(=O)C(NC(=O)CC)(Nc1sc2c(c1C(=O)OC)CCN(C)C2)C(F)(F)F (stereo unspecified),-,-,-,-,-,-
OC(CNC1CCCc2ccccc21)COc1ccc2ccccc2c1 (stereo unspecified),-,-,-,-,-,-
Cc1cc(C)c(S(=O)(=O)NC(CC(=O)O)c2cccc([N+](=O)[O-])c2)c(C)c1 (stereo unspecified),-,25,-,-,-,-
CCN(CC(=O)NCc1ccc(Cl)cc1)C(=O)/C=C/c1cccs1,-,-,-,-,-,-
COc1ccc(C(=O)C2CCCN(C(=O)CCc3scnc3C)C2)c(C)c1 (stereo unspecified),-,-,18,-,-,-
Cc1cccc(C)c1NC(=O)COC(=O)c1c2c(nc3ccccc13)/C(=C\c1ccc3c(c1)OCO3)CCC2,-,28,41,-,49,-
COc1cccc(CN(C)CCCn2cnc3c(OC)ncnc32)c1,-,-,-,-,-,-
O=C(OCC(=O)N1CCCC1=O)c1cccc(S(=O)(=O)N2CCOCC2)c1,-,-,-,32,-,-
Fc1ccc(C(Nc2ccccn2)c2c[nH]c3ccccc23)cc1 (stereo unspecified),-,-,-,-,-,-
Cc1cc(SCC(=O)N2CCCC2=O)nc2c(C)cccc12,-,-,-,-,-,-
C(=C\c1ccccc1)/CN1CCN(C(c2cccc3ccccc23)c2nnnn2C2CCCC2)CC1 (stereo unspecified),-,-,-,-,-,99
CCCNC(=O)c1cccc(COCC(F)(F)F)c1,-,-,-,33.6,-,-
O=C(O)C1c2ccccc2C(=O)N(Cc2ccc(F)cc2)C1c1ccncc1 (stereo unspecified),-,-,-,26.7,-,-
COc1ccccc1CNc1nc(NCc2cccc(OC)c2OC)c2sccc2n1,-,-,-,-,-,31.1
Cc1nc(-c2ccccc2OC(F)(F)F)[nH]c(=O)c1Cl,-,-,-,-,-,-
O=S(=O)(c1ccc2c(c1)N(Cc1ccc(Cl)cc1)C1CCCN21)N1CCOCC1 (stereo unspecified),-,-,-,-,-,-
C1=CN2CCC1C(c1ccccc1)C2 (stereo unspecified),-,-,-,-,-,73.9
O=C(OCC(=O)N1CCCC1=O)c1ccc(F)c(S(=O)(=O)N2CCOCC2)c1,-,-,-,-,-,-
O=C(/C=C/c1ccccc1)NC(=S)Nc1ccc2c3c(cccc13)CC2,-,-,-,-,-,-
c1ccc(-c2csc3ncnc(NCc4ccccn4)c23)cc1,-,-,-,-,-,-
COC(=O)c1scc(C)c1NC(=O)c1cccc(C#N)c1,-,-,-,-,-,-
